Assays:
[1] = target: FL huCD4 A17V (Homo sapiens, UniProt P01730, A17V); experiment: CADA down-modulation of cellular huCD4; assay type: cell-based
Summary of the method: (§1)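 HEK293T cells, seeded overnight in DMEM with 10% serum, 1 mM sodium pyruvate and 0.075% NaHCO₃, were lipofected with full-length human CD4 (WT or mutant). Test compound in DMSO was added 6 h post-transfection as 1:5 serial dilutions (50–0.016 μM) for 48 h. Surface CD4 was stained with FITC/APC anti-CD4 (SK3) and read by flow cytometry. IC50 is 50% of the untreated signal, from four-parameter fits of ≥3 replicate experiments. FC is mutant/WT mean IC50.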

[2] = target: FL huCD4 Q15A (Homo sapiens, UniProt P01730, Q15A); experiment: CADA down-modulation of cellular huCD4; assay type: cell-based
Summary of the method: as §1

[3] = target: FL huCD4 L30A (Homo sapiens, UniProt P01730, L30A); experiment: CADA down-modulation of cellular huCD4; assay type: cell-based
Summary of the method: as §1

[4] = target: FL huCD4 WT (Homo sapiens, UniProt P01730); experiment: CADA down-modulation of cellular huCD4; assay type: cell-based
Summary of the method: as §1

[5] = target: FL huCD4 R8K (Homo sapiens, UniProt P01730, R8K); experiment: CADA down-modulation of cellular huCD4; assay type: cell-based; conditions: HEK293T, 48h
Summary of the method: as §1

[6] = target: FL huCD4 L11A (Homo sapiens, UniProt P01730, L11A); experiment: CADA down-modulation of cellular huCD4; assay type: cell-based
Summary of the method: as §1

[7] = target: huCD4_1–32-YFP P6A (Homo sapiens, UniProt P01730, P6A); experiment: CADA inhibition of huCD4_1–32-YFP secretion; assay type: cell-based
Summary of the method: (§2)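 HEK293T cells were grown in DMEM with 10% FBS and 10 mM HEPES, seeded and left to adhere overnight, then transiently transfected with plasmid by Lipofectamine. Test compound was added 6 h after transfection as a 1:5 serial dilution (50 to 0.016 μM) for 48 h. Secreted YFP in the supernatant was captured on GFP-Trap magnetic beads for 1 h, washed with PBS and measured by flow cytometry. IC50 is the concentration that halves the signal relative to the untreated control, taken from a four-parameter fit of at least three replicate experiments. FC is the mutant mean IC50 divided by the WT mean IC50.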

[8] = target: FL huCD4 Q15N (Homo sapiens, UniProt P01730, Q15N); experiment: CADA down-modulation of cellular huCD4; assay type: cell-based; conditions: HEK293T, 48h
Summary of the method: as §1

[9] = target: FL huCD4 K32A (Homo sapiens, UniProt P01730, K32A); experiment: CADA down-modulation of cellular huCD4; assay type: cell-based; conditions: read-out: Cellular huCD4 IC50 (μM) Mean, HEK293T, CADA 48h
Summary of the method: as §1

[10] = target: FL huCD4 L10A (Homo sapiens, UniProt P01730, L10A); experiment: CADA down-modulation of cellular huCD4; assay type: cell-based
Summary of the method: as §1

[11] = target: FL huCD4 G25A (Homo sapiens, UniProt P01730, G25A); experiment: CADA down-modulation of cellular huCD4; assay type: cell-based
Summary of the method: as §1

[12] = target: huCD4_1–32-YFP G31A (Homo sapiens, UniProt P01730, G31A); experiment: CADA inhibition of huCD4_1–32-YFP secretion; assay type: cell-based
Summary of the method: (§3)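 HEK293T cells were lipofected with human CD4 residues 1–32 fused to the N-terminus of YFP (secreted, no membrane anchor). Test compound was added 6 h post-transfection as 1:5 serial dilutions (50–0.016 μM) for 48 h. Supernatant was captured on GFP-Trap magnetic beads for 1 h, washed in PBS, and YFP was read by flow cytometry. IC50 is 50% of the untreated control, from four-parameter fits of ≥3 replicate experiments. FC is mutant/WT mean IC50.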

[13] = test system: FL huCD4 V28K; experiment: CADA down-modulation of cellular huCD4; assay type: cell-based, human; conditions: HEK293T, 48h
Summary of the method: as §1

[14] = target: huCD4_1–32-YFP P20A (Homo sapiens, UniProt P01730, P20A); experiment: CADA inhibition of huCD4_1–32-YFP secretion; assay type: cell-based
Summary of the method: as §2

[15] = target: huCD4_1–32-YFP A17V (Homo sapiens, UniProt P01730, A17V); experiment: CADA inhibition of huCD4_1–32-YFP secretion; assay type: cell-based
Summary of the method: as §3

[16] = target: huCD4_1–32-YFP V29A (Homo sapiens, UniProt P01730, V29A); experiment: CADA inhibition of huCD4_1–32-YFP secretion; assay type: cell-based; conditions: + less, − more sensitive to CADA
Summary of the method: as §2

[17] = target: FL huCD4 G4A (Homo sapiens, UniProt P01730, G4A); experiment: CADA down-modulation of cellular huCD4; assay type: cell-based
Summary of the method: as §1

[18] = target: huCD4_1–32-YFP WT (Homo sapiens, UniProt P01730); experiment: CADA inhibition of huCD4_1–32-YFP secretion; assay type: cell-based
Summary of the method: as §2

[19] = target: FL huCD4 Q24A (Homo sapiens, UniProt P01730, Q24A); experiment: CADA down-modulation of cellular huCD4; assay type: cell-based
Summary of the method: as §1

[20] = target: FL huCD4 L14A (Homo sapiens, UniProt P01730, L14A); experiment: CADA down-modulation of cellular huCD4; assay type: cell-based
Summary of the method: as §1

[21] = target: huCD4_1–32-YFP Q15A (Homo sapiens, UniProt P01730, Q15A); experiment: CADA inhibition of huCD4_1–32-YFP secretion; assay type: cell-based
Summary of the method: as §2

[22] = target: FL huCD4 R3A (Homo sapiens, UniProt P01730, R3A); experiment: CADA down-modulation of cellular huCD4; assay type: cell-based
Summary of the method: as §1

[23] = target: FL huCD4 K26E (Homo sapiens, UniProt P01730, K26E); experiment: CADA down-modulation of cellular huCD4; assay type: cell-based; conditions: HEK293T, 48h
Summary of the method: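 Transient transfection of HEK293T cells (Lipofectamine), seeded the night before. Test compound added 6 h post-transfection as a serial 1:5 dilution from 50 to 0.016 μM, then 48 h culture. Surface CD4 stained with FITC- or APC-labelled anti-human CD4 (clone SK3) and read by flow cytometry. IC50 is the concentration reducing signal to 50% of untreated control, interpolated from four-parameter curves (≥3 replicate experiments; 95% CI).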

[24] = + less, − more sensitive to CADA
[25] = read-out: Cellular huCD4 IC50 (μM) Mean, HEK293T, CADA 48h
[26] = read-out: Secreted YFP IC50 (μM) Mean, HEK293T, CADA 48h

## C=C1CN(S(=O)(=O)c2ccc(C)cc2)CCCN(Cc2ccccc2)CCCN(S(=O)(=O)c2ccc(C)cc2)C1 [CADA, Cyclotriazadisulfonamide]
[1]; [24]
  Cellular huCD4 FC (fold change of mean IC50 relative to WT): +2.5
[1]; [25]
  IC50: 1.33 µM
[2]; [24]
  Cellular huCD4 FC (fold change of mean IC50 relative to WT): >+93
[2]; [25]
  IC50: > 50 µM
[3]; [24]
  Cellular huCD4 FC (fold change of mean IC50 relative to WT): +1.6
[3]; [25]
  IC50: 0.84 µM
[4]; [24]
  Cellular huCD4 FC (fold change of mean IC50 relative to WT): 1.00
[4]; [25]
  IC50: 0.54 µM
[5]
  sensitivity to CADA: restored full sensitivity to CADA
[6]; [24]
  Cellular huCD4 FC (fold change of mean IC50 relative to WT): −4.5
[6]; [25]
  IC50: 0.12 µM
[7]; [24]
  Secreted YFP FC (fold change of mean IC50 relative to WT): −2.3
[7]; [26]
  IC50: 0.55 µM
[8]
  sensitivity to CADA: partially restored CADA sensitivity
[9]
  IC50: 1.42 µM
[10]; [24]
  Cellular huCD4 FC (fold change of mean IC50 relative to WT): −2.7
[10]; [25]
  IC50: 0.2 µM
[11]; [24]
  Cellular huCD4 FC (fold change of mean IC50 relative to WT): +1.1
[11]; [25]
  IC50: 0.61 µM
[12]; [24]
  Secreted YFP FC (fold change of mean IC50 relative to WT): +2.0
[12]; [26]
  IC50: 2.56 µM
[13]
  increase in sensitivity to CADA (smaller IC50) relative to WT: more than 3 fold
[14]; [24]
  Secreted YFP FC (fold change of mean IC50 relative to WT): >+39
[14]; [26]
  IC50: > 50 µM
[15]; [24]
  Secreted YFP FC (fold change of mean IC50 relative to WT): >+39
[15]; [26]
  IC50: > 50 µM
[16]
  Secreted YFP FC (fold change of mean IC50 relative to WT): −1.1
[17]; [24]
  Cellular huCD4 FC (fold change of mean IC50 relative to WT): −1.5
[17]; [25]
  IC50: 0.35 µM
[18]; [24]
  Secreted YFP FC (fold change of mean IC50 relative to WT): 1.00
[18]; [26]
  IC50: 1.27 µM
[19]; [24]
  Cellular huCD4 FC (fold change of mean IC50 relative to WT): +2.3
[19]; [25]
  IC50: 1.22 µM
[20]; [24]
  Cellular huCD4 FC (fold change of mean IC50 relative to WT): −1.2
[20]; [25]
  IC50: 0.46 µM
[21]; [24]
  Secreted YFP FC (fold change of mean IC50 relative to WT): >+39
[21]; [26]
  IC50: > 50 µM
[22]; [24]
  Cellular huCD4 FC (fold change of mean IC50 relative to WT): −1.1
[22]; [25]
  IC50: 0.47 µM
[23]
  sensitivity to CADA: copied the alanine substitution phenotypes

Source: paper PMC6980386 (Traffic (Copenhagen, Denmark), 2019)
